Shown are actives, neighbours in structure and some others; about 2.3% of the full set was active somewhere.
ASAP1 inh = ASAP1 ArfGAP inhibition; Q9ULH1; ASAP1-stimulated ARF1 GTP hydrolysis, GDP FP detection; inhibition, % at 16.5 µM; actives 0.19% (n = 360,000); in the data active = inhibition above about 25%;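 note: 0% = vehicle with enzyme and substrate and 100% = no enzyme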
Target sequence (Q9ULH1 325-724 limits assumed): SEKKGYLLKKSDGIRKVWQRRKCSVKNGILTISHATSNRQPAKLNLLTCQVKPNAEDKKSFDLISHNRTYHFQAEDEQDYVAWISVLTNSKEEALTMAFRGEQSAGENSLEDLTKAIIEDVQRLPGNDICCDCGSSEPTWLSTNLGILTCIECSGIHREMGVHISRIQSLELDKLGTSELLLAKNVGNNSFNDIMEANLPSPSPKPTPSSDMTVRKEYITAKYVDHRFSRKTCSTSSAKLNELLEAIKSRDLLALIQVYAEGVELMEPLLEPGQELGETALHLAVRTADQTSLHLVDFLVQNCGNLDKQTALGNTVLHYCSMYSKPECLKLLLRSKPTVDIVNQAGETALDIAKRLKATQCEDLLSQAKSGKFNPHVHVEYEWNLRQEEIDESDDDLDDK
SKKanGAS inh = blocks kanamycin growth of S. pyogenes SKKanGAS strain; BacTiter-Glo, 6 h; inhibition, % at 7.5 µM; actives 1.3% (n = 300,000); AID 1662;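 active = mean replicate score, as percent of positive control median, at least 50; inconclusive = mean below 50 but one replicate at or above 50; inactive = mean and every replicate below 50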;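 note: strain carries kanamycin resistance gene driven by streptokinase promoter and grows in 40 µg/ml kanamycin; loss of luminescence reflects streptokinase promoter inhibition or plain growth inhibition; 0% = median of DMSO wells and 100% = positive control at its reference dose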
HGIII-sPLA2 inh = Inhibits HGIII-sPLA2 liposome hydrolysis, primary screen | AID 743126 | inhibition, % at 12.2 µM | actives 0.56% (n = 370,000) | QFRET BODIPY PC-A2 liposome hydrolysis, fluorescence | Q9NZ20;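 active = inhibition above mean plus 3 SD of compounds lying within the high and low control bounds, cut at about 19% in these data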;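 note: 0% = median of test compound wells and 100% = no enzyme DMSO wells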
ARFGAP1 inhibitor = inhibits rat ARF GTPase activating protein 1; Q62848; Arfgap1-stimulated ARF1 GTP hydrolysis, GDP FP detection; inhibition, % at 16.5 µM; actives 0.26% (n = 360,000); AID 651572;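 active = inhibition above a per-plate limit, mean inhibition of low control wells plus 3 SD, cut at about 25% in these data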;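 note: 0% = DMSO wells with enzyme and 100% = wells lacking Arfgap1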
Target sequence (Q62848 1-136 limits assumed): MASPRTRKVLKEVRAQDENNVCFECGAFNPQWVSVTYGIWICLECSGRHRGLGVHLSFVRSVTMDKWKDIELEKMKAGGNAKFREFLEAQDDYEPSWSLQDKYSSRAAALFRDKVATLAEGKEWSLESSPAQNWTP
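Repeats: one replicate per compound; assay system: rat Arfgap1 catalytic domain, aa 1-136; times: enzyme reaction 120 min at 25 °C after 20 min preincubation; detection: FP of antibody-bound GDP Alexa 633 tracer, ex 620/em 688 nm; benchmarks: high control wells lacking Arfgap1, low control full reaction with DMSO; reagent: human ARF1(Δ1-17)-GTP substrate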
Calb FLC = C. albicans growth modulation with fluconazole | C. albicans CaCi-2 + fluconazole, Alamar Blue growth, 48 h | actives 0.57% (n = 300,000) | growth inhibition, % (test concentration not listed);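 active = growth inhibition above about 58% in most replicates, limit read from the data, passing the limit was not always enough; inconclusive = exactly half the replicates above a set limit; inactive = most replicates below a set limit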;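 note: all wells also contain fluconazole at 8 µg/ml as a sub-toxic cotreatment; 0% = median of DMSO wells and 100% = median of geldanamycin control wells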
hGIII sPLA2 conf = human GIII-sPLA2 inhibition, confirmation; actives 34% (n = 2,000); recombinant hGIII-sPLA2, BODIPY PC-A2 QFRET fluorescence; shares compounds with HGIII-sPLA2 inh; inhibition, % at 12.2 µM;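 active = mean inhibition across triplicates above the hit cutoff set in the earlier primary screen, cut at about 19% in these data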;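 note: 0% = enzyme with DMSO and 100% = DMSO wells lacking enzyme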
BODIPY interf = counter-screen for HGIII-sPLA2 inhibitors: 535nm fluorescence interference | AID 743282 | BODIPY FL product fluorescence interference, QFRET | actives 8.5% (n = 2,000) | shares compounds with HGIII-sPLA2 inh | inhibition, % at 12.2 µM;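 active = average inhibition above the solvent-only control mean plus 3 SD, cut at about 6% in these data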;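 note: 0% = DMSO with substrate plus product and 100% = DMSO with substrate alone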
BODIPY interf DR = 535nm optical interference dose response, HGIII-sPLA2 counter-screen | 240 tested, under 10 active | BODIPY FL product fluorescence interference, cell-free | IC50, µM | shares compounds with HGIII-sPLA2 inh;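 active = IC50 at or below 10 µM; inactive = IC50 above 10 µM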
Starred values were filed as active, the others as inactive; ? = inconclusive; / = no result shown.

SMILES	ASAP1 inh	SKKanGAS inh	HGIII-sPLA2 inh	ARFGAP1 inhibitor	Calb FLC	hGIII sPLA2 conf	BODIPY interf	others
Clc1ccc2nc(N3CCNCC3)nc(-c3ccccc3)c2c1	3	7	15	-9	-21	/	/
Cc1onc(-c2c(Cl)cccc2Cl)c1C(=O)NCc1ccccn1	-7	4	4	4	-14	/	/
C=CCS/C(N)=N\N=C\c1c(O)ccc2ccccc12	-14	28	20*	8	11	29*	2	BODIPY interf DR=>122
c1ccc(Nc2ccccc2Nc2ccccn2)nc1	6	-11	1	6	-6	/	/
C/C(=N\NC(=O)c1ccc(CN2CCc3ccccc3C2)cc1)c1ccccc1O	6	25	33*	2	-1	24*	-21
CC1(C)Oc2ccc(C#N)cc2[C@@H](N2CCCC2=O)[C@@H]1O	-13	1	21*	6	0	-3	-1
O=C(NNC(=S)Nc1ccc(Br)cc1)c1ccc(N2CCOCC2)c([N+](=O)[O-])c1	7	27	25*	-3	14	30*	11*
Cc1ccc(S(=O)(=O)N(C)CCCC(=O)Nc2ccccn2)cc1	12	1	20*	10	1	-1	-9
CC1(C)S[C@@H]2[C@H](NC(=O)[C@H](N)c3ccccc3)C(=O)N2[C@H]1C(=O)O	11	17	-7	-24	1	/	/
CCOc1cc(CNc2ccc3c(c2)OCCO3)cc(Br)c1OCC	13	0	23*	-1	-4	34*	-4	BODIPY interf DR=>122
CC1(C(=O)NS(=O)(=O)c2cccc(F)c2)CCN1C(=O)C1(c2ccc(Cl)cc2)CCC1 (stereo unspecified)	-9	/	-23	3	/	/	/
CCOC(=O)c1ccc(NC(=O)c2ccccc2[N+](=O)[O-])cc1	5	6	10	6	-12	/	/
C=CCN1C(=O)[C@@H](CC(=O)NCCCC)[C@]2(C(=O)OC)CCCCC=C12	/	/	-2	/	/	/	/
CCOC(=O)CC[C@H]1CC[C@]2(CCCN(C(=O)C(C)(C)C)C2)O1	/	/	1	/	/	/	/
COc1cc([N+](=O)[O-])c(OC)cc1SCc1n[nH]c(=S)n1-c1ccc(F)cc1	-12	1	22*	-7	-7	36*	6
CCn1c(CCNC(=O)c2ccco2)nc2ccccc21	2	1	4	9	0	/	/
Cc1ccc(Nc2c(-c3ccccn3)nc3cccc(C)n23)cc1	9	102*	23*	0	?	12	-25
O=Cc1nc(Nc2cc(F)cc(F)c2)nc(NC2CCCC2)n1	/	/	28*	/	/	23*	-8
O=C(NNC(=S)Nc1ccc(F)cc1)C1[C@H]2CCCC[C@@H]12 (stereo partly specified)	-2	2	25*	-15	6	22*	3
O=[N+]([O-])c1ccccc1/C=N/n1c(-c2ccccc2)n[nH]c1=S	-5	3	20*	5	15	29*	1
C[N+]1(CC2COC3(CCCCC3)O2)CCCC1 (stereo unspecified)	-1	3	24*	9	1	-2	-3
CC(C)(C)OC(=O)/C=C/[C@H](CCCCl)Sc1ccc(C(C)(C)C)cc1	/	/	-6	/	/	/	/
CCOC(=O)[C@H]1[C@H]2COc3cc(OC)ccc3[C@@H]2N2C(=O)c3cc(F)c(F)cc3NC(=O)[C@@]12C	5	/	25*	-2	/	20*	-14
CN1CCN(c2nc(-c3ccccn3)nc3ccccc23)CC1	-2	2	9	-5	-14	/	/
COCCCN1C(=O)[C@H](CC(=O)NCCCN2CCCC2=O)[C@]2(C(=O)OC)CCCCC=C12	/	/	5	/	/	/	/
SMILES	ASAP1 inh	SKKanGAS inh	HGIII-sPLA2 inh	ARFGAP1 inhibitor	Calb FLC	hGIII sPLA2 conf	BODIPY interf	others
CCCCCC(=O)N/N=C/c1ccc([N+](=O)[O-])o1	7	4	6	0	-9	/	/
Cc1cccc2sc(NNC(=O)c3ccc(S(=O)(=O)N4CC(C)CC(C)C4)cc3)nc12 (stereo unspecified)	4	92*	47*	18	-4	47*	3
CN1CCC(N2CCN(C3CN(Cc4cn(Cc5cccc(C(F)(F)F)c5)nn4)S(=O)(=O)C3)CC2)CC1 (stereo unspecified)	-6	/	13	0	/	/	/
COc1ccc(-n2c(C)cc(C)c(C(C)=O)c2=S)cc1	18	-5	20*	7	-6	4	-6
Cc1ccc(Cl)cc1NC(=O)N(C)CCOC(=O)Nc1cccc(Cl)c1	13	/	-16	8	/	/	/
COc1ccc(/C=N/Nc2ccc([N+](=O)[O-])cc2)cc1Cn1cc([N+](=O)[O-])cn1	6	4	0	3	-12	/	/
O=C(Nc1ccc(Br)c(C(F)(F)F)c1)[C@@H]1CC=C[C@@H]2CCN(CC3CC3)C(=O)[C@@H]21	/	/	3	/	/	/	/
CC(C)C[C@H]1CNC(=S)N1C[C@H]1CCCN1C[C@H](CC(C)C)N1C[C@H](Cc2ccc(O)cc2)N(CC2CCCCC2)C1=S	13	/	-18	7	/	/	/
N[C@H](C(=O)N[C@@H](Cc1ccccc1)C(=O)N1CCC2CCN(S(=O)(=O)c3ccccc3)CC21)c1ccccc1 (stereo partly specified)	/	/	15	/	/	/	/
COc1ccc(C)cc1NC(=O)CCCN1C(=S)NC(C)(C)CC1C (stereo unspecified)	-4	-3	24*	-2	-15	9	-3
Cc1ccc(S(=O)(=O)CNC(=S)c2ccc3ccccc3c2)cc1	6	62*	20*	6	0	24*	0
CC(C)(C)c1cc(Cl)c(O)c(NC(=S)NC(=O)c2cccnc2)c1	1	82*	25*	15	49	23*	1
O=c1c2cc(Cl)ccc2nc(-c2ccc([N+](=O)[O-])cc2)n1O	-1	5	-3	1	4	/	/
CCC1(CC)Cc2ccccc2C(CC(=O)N2CCOCC2)=N1	1	-2	20*	8	-2	19	-10
COc1ccc(CNC(=O)CSc2nc3ccc(N)cc3s2)cc1	4	5	29*	13	-81	12	-3
COc1cc(CN2C[C@@H](CO)O[C@@H](n3cnc4c(N5CCCC5)ncnc43)C2)cc(OC)c1OC	-11	/	3	5	/	/	/
c1cc2c3c(cccc3c1)NC1(CCCC1)N2	-7	/	24*	12	/	20*	3
COc1ccc(-c2ccc3c(n2)CCCN3S(=O)(=O)c2c(C)noc2C)cc1	-7	/	1	13	/	/	/

High-throughput results (PubChem)
